Data set [1] in a line: Cytotoxicity against human SW620 cells assessed as survival at 2 uM after 72 hrs by MTT assay relative to control. Type of data set: cell-based, SW-620. The settings on record: read-out: Survival. A general note: Tetrazolium assays rely on reduction of a dye to a coloured formazan, in cell work by metabolically active cells.
Data set [2] addresses T1, ATP-dependent translocase ABCB1 (Homo sapiens, UniProt P08183). The experiment in a line: Inhibition of ABCB1 in human SW620/AD300 cells assessed as potentiation of paclitaxel-induced cytotoxicity by measuring fold reduction in paclitaxel IC50 at 1 uM after 72 hrs by MTT assay. Format: cell-based. The essentials: (§1)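 SW620/AD300 cells (~5×10^3/well) treated with graded paclitaxel with or without modulator (2 µM, or 0.5-2 µM in dose series; 0.1% DMSO solvent control) for 72 h; MTT (5 mg/mL stock) added 4 h, absorbance 490 nm. IC50 as mean ± SD of three independent runs; reversal fold = paclitaxel IC50 without/with modulator.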

Data set [3] deals with T1, ATP-dependent translocase ABCB1. Nature of the data set: Inhibition of ABCB1 in human SW620/AD300 cells assessed as decrease in rhodamine 123 efflux up to 4 uM preincubated for 4 hrs followed by 30 mins incubation in Rho-123 containing medium and subsequent incubation in Rho-123 free medium up to 120 mins by flow cytometry. Type of data set: cell-based. In a few lines:
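Cells loaded with rhodamine 123 as in the accumulation assay (4 h compound pre-exposure, 1 µg/mL dye 30 min, 37℃), then kept in dye-free medium with or without reversal agent for 30, 60, 90 or 120 min at 37℃; intracellular fluorescence read by flow cytometry at 488/530 nm. Three independent experiments.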

For data set [4] the target is unchanged. Nature of the data set: Inhibition of ABCB1 in human SW620/AD300 cells assessed as potentiation of paclitaxel-induced cytotoxicity after 72 hrs by MTT assay. Type of data set: cell-based. In a few lines: as §1
The nature of data set [5]: Cytotoxicity against human SW620/AD300 cells assessed as survival at 2 uM after 72 hrs by MTT assay relative to control. Type of data set: cell-based. The settings on record: read-out: Survival.
The target in data set [6] is T1, ATP-dependent translocase ABCB1. The experiment in a line: Inhibition of ABCB1 in human SW620/AD300 cells assessed as potentiation of paclitaxel-induced cytotoxicity by measuring fold reduction in paclitaxel IC50 at 2 uM after 72 hrs by MTT assay relative to paclitaxel alone. Type of data set: cell-based. In a few lines: as §1
Data set [7] has the same target. Nature of the data set: Inhibition of ABCB1 in human SW620/AD300 cells assessed as potentiation of paclitaxel-induced cytotoxicity by measuring fold reduction in paclitaxel IC50 at 0.5 uM after 72 hrs by MTT assay. Format: cell-based. The essentials: as §1
The target in data set [8] is Cytochrome P450 3A4 (Homo sapiens, UniProt P08684). The experiment in a line: Inhibition of recombinant human CYP3A4 up to 32 uM in presence of NADPH generating system by fluorescence assay. Type of data set: ADME. The settings on record: recombinant enzyme.
The subject of data set [9] is SW620/AD300. The experiment in a line: Effect on subcellular localization of ABCB1 in human SW620/AD300 cells at 2 uM after 48 hrs by Hoechst 33258 staining-based immunofluorescence assay. Type of data set: functional, cell-based. The essentials: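 About 1×10^4 cells on coverslips incubated with compound 48 h, fixed in 4% paraformaldehyde ≥20 min, blocked 2 h in PBS with 5% BSA, anti-ABCB1 primary overnight at 4℃, Alexa Fluor 488 anti-goat secondary 2 h, nuclei stained with Hoechst 33258 20 min; imaged by laser scanning confocal microscopy.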

Calls of active or inactive are those of the source. No cut-off for these calls is given here.

T1 sequence (P08183 whole entry): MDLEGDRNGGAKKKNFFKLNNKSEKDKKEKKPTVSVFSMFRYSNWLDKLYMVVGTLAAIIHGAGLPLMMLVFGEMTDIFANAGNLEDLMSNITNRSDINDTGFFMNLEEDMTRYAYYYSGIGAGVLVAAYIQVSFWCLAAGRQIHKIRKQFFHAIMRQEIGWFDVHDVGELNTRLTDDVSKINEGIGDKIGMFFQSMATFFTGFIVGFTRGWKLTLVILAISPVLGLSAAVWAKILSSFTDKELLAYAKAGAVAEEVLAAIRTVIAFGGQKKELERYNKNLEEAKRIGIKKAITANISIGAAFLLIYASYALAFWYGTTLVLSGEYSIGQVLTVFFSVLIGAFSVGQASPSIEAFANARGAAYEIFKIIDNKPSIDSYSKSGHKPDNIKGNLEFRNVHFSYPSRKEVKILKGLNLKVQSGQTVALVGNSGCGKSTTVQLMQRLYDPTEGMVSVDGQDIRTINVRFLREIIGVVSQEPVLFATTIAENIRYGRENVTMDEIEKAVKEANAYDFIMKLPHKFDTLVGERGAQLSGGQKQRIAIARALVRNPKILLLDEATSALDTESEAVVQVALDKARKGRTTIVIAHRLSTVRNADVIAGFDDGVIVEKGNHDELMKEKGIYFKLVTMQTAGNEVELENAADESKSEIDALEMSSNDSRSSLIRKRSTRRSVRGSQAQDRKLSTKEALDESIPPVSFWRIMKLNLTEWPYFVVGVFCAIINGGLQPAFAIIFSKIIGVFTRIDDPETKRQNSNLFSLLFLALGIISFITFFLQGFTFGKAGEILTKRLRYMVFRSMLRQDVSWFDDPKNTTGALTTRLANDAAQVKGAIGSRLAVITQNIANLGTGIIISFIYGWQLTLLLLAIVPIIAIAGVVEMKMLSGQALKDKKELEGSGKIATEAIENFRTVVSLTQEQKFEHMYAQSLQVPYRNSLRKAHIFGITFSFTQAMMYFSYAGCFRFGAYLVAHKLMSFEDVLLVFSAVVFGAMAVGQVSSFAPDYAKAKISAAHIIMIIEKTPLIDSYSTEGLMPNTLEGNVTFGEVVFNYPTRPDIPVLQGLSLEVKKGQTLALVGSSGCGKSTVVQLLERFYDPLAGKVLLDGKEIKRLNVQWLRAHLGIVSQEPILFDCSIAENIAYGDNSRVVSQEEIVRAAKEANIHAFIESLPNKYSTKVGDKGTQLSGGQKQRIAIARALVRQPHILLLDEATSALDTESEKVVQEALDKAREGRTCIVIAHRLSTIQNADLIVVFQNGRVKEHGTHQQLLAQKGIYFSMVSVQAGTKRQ
Sequence of Cytochrome P450 3A4 (P08684 whole entry): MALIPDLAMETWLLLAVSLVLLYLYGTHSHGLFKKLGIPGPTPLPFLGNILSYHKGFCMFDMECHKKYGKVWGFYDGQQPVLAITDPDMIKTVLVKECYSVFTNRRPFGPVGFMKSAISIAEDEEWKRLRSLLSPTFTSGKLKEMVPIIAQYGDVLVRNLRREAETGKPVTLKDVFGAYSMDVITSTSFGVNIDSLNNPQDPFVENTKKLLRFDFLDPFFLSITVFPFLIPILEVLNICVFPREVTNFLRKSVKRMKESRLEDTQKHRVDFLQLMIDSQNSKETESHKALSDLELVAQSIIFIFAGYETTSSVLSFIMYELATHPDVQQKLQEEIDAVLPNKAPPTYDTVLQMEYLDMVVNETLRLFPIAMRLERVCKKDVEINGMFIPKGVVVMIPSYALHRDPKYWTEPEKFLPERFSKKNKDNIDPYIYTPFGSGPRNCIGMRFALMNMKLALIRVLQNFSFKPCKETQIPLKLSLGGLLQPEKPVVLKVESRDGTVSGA

Consider `COc1cc(-c2nc(SCC(=O)NC(=O)Nc3ccccn3)nc(Nc3ccc(Br)cc3)c2C#N)cc(OC)c1OC`, for which the viability at 72 h, 2 µM in data set [1] and in data set [5] was > 90% throughout. Moreover, the “fold change (FC)” value in [2] stood at 32.2; in data set [6], 190.27; in data set [7], 8.019. The “inhibition (INH)” value in data set [3] is recorded as “Active”; in data set [4], “Dose-dependent effect”; in data set [8], “Not Active”. Moreover, the result in [9] was inactive.

`COc1ccc(CCN(C)CCCC(C#N)(c2ccc(OC)c(OC)c2)C(C)C)cc1OC` (centres undefined): the “inhibition (INH)” value in data set [4] is given as “Dose-dependent effect”.

For `COc1cc(-c2nc(SCC(=O)NC(=O)Nc3ccccc3)nc(Nc3cccc(Cl)c3)c2C#N)cc(OC)c1OC`, the viability at 72 h, 2 µM in [1] and in data set [5] was > 90% each time. The figures for the “fold change (FC)” value in [2], in data set [6] and in [7] were 26.33, 261.63 and 37.04, respectively. The “inhibition (INH)” value is given as “Active” in [3], “Dose-dependent effect” in data set [4] and “Not Active” in data set [8]. The outcome in data set [9] was inactive.

Values taken from ChEMBL document CHEMBL4138318, “Discovery of 5-Cyano-6-phenylpyrimidin Derivatives Containing an Acylurea Moiety as Orally Bioavailable Reversal Agents against P-Glycoprotein-Mediated Mutidrug Resistance” (J Med Chem, 2018).
